Screening results deposited in PubChem by Sanford-Burnham Center for Chemical Genomics.
Apaf1 activ: activators of human Apaf-1 apoptosome; hit rate 0.31% among 330,000; activity change, negative = activation, % at 20 µM; Apaf-1 apoptosome caspase-3 activation, DEVD-Rh110 fluorescence; hits give low values; AID 489031; O14727;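 active means activity change at or below -40% at 20 µM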
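Schedule: 30 min preincubation, 50 min reaction, room temperature / System: biochemical Apaf-1 apoptosome reconstitution / Medium: 20 mM HEPES pH 7.5 with CHAPS, BSA / Evaluation: Caspase-3 cleavage activity downstream of Apaf-1 activation / Detection: Caspase-3-released Rh110 fluorescence, 540 nm emission, 480 nm excitation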
Rh110 interf act: interferes with Rh110 fluorescence, flagging false Apaf-1 activators. shares compounds with Apaf1 activ. Rh110 fluorescence interference, quenched caspase reaction, Ex480/Em540. fluorescence interference (activity change), % at 20 µM, hits read low. 980 tested, under 10 active. AID 504616;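 active means mean activity change at or below -40% when tested at 20 µM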
Apaf-1 act conf2: Apaf-1 (human) activation, single-dose confirmed | shares compounds with Apaf1 activ | reconstituted apoptosome caspase-3 activity, DEVD-Rh110 fluorescence; hits give low values | activity change, negative = activation, % at 20 µM | hit rate 5% among 980 | AID 504617;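 active means mean activity change at or below -40%, meaning activation of 40% or more, at 20 µM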
Apaf1 act interf: shows fluorescence interference in the Apaf-1 activator assay format | fluorescence interference counterscreen | shares compounds with Apaf1 activ | 55 tested, under 10 active | AID 588592 | EC50, µM; call rule not given here
Starred values were filed as active, the others as inactive. The list is a sample of the results.

SMILES	Apaf1 activ	others
COc1cc(Cl)c(NC2=CC(=O)C(=O)c3ccccc32)c(OC)c1	91.9
O=c1[nH]c(=O)n(C2CCCCCC2)c(O)c1C=NCc1ccc(F)cc1	40.4
Nc1ccc2nc(-c3cccc(-c4nc5ccc(N)cc5[nH]4)n3)[nH]c2c1	40.2
O=C(Cc1ccccc1Cl)NC1(O)C(=O)c2ccccc2C1=O	88.8
CCN(c1ccccc1)c1cc2ccccc2c(=O)[nH]1	95.8
COC(=O)c1ccccc1NC1=C/C(=N\S(=O)(=O)c2cccs2)c2ccccc2C1=O	91.9
CCCN1CCN(C(=O)C2CCN(S(=O)(=O)c3c(C)noc3/C=C/c3ccc(C)cc3)CC2)CC1	60.9
CCc1ccc(S(=O)(=O)/N=C2\C=C(Nc3ccc(O)cc3)C(=O)c3ccccc32)cc1	95.1
Cn1nc(-c2ccc(Cl)cc2)c2cc(C(=O)NCCCN3CCCC3)sc21	49.2
C#CCOCCOCCOCCNc1nc(N2CCN(C(=O)CCCCCCCCCCNC(=O)Cn3cc(CCCCCN)nn3)CC2)nc(N2CCN(C(=O)CCCCCCCCCCNC(=O)[C@H]([C@@H](C)CC)n3cc(CCCCCN)nn3)CC2)n1	74.3
CCOc1nc2cnccc2n(CC(=O)Nc2ccccc2F)c1=O	-49.0*	Rh110 interf act=-0.7;Apaf-1 act conf2=7.1
O=C(NC(=S)Nc1ccccc1C(F)(F)F)c1ccccc1F	-244.0*	Rh110 interf act=13.5;Apaf-1 act conf2=16.6
CCN1C(=C(C#N)C#N)C=Cc2cc(C)ccc21	-48.6*	Rh110 interf act=5.4;Apaf-1 act conf2=7.5
COc1ccc(C2c3sc(=O)[nH]c3SC3C(=O)N(c4ccccc4)C(=O)C32)cc1 (stereo unspecified)	-177.8*	Rh110 interf act=3.8;Apaf-1 act conf2=9.8
CCN(CC(=O)Nc1ccccc1C(F)(F)F)C(=O)c1ccccc1SCC(=O)N1CCCC1	42.9
O=C(NCCO)Nc1ccc2nc(-c3ccco3)c(-c3ccco3)nc2c1	70.6
CCN(c1ccccc1)S(=O)(=O)c1ccc(Cl)c(NC(=O)Nc2ccc(Cl)cc2C#N)c1	40.2
CN(CC(=O)Nc1ccc(Cl)cc1)C(=O)c1sccc1-c1ccccc1	45.9
COc1ccc(CCNC(=O)C(=O)NCC2CCCN2S(=O)(=O)c2ccc(OC)cc2)cc1 (stereo unspecified)	61.1
Cn1c(=O)c2c(-c3ccc(C(C)(C)C)cc3)n(N3CCOCC3)cc2n(C)c1=O	-60.2*	Rh110 interf act=14.0;Apaf-1 act conf2=15.9
Cc1ccc2oc(=O)cc(CN3CC(C)OC(C)C3)c2c1 (stereo unspecified)	-66.1*	Rh110 interf act=11.4;Apaf-1 act conf2=7.9
COCCN(C(=O)CSc1nc(N)cc(=O)[nH]1)c1c(N)n(Cc2ccccc2)c(=O)[nH]c1=O	45.3
CCC[C@@H](CN1CCC[C@H]1CN1C(N)=NC[C@H]1CC(C)C)N1C[C@@H](Cc2ccccc2)N(CCc2ccc(Cl)c(Cl)c2)C1=N	68.3
COc1ccccc1N1CCN(C(=O)c2ccc3c(Cl)c4c(nc3c2)CCCC4)CC1	41.2
CCOc1ccc(NC(=O)CN(C)C(=O)c2ccccc2OCc2c(C)noc2C)cc1OCC	57.3
SMILES	Apaf1 activ	others
CC1(OC(=O)c2ccc(Cl)nc2)C(=O)C=C2C=C3CCCN3C=C2C1=O (stereo unspecified)	44.2
C#CCOCCOCCOCCNc1nc(N2CCN(C(=O)CCCCCCCCCCNC(=O)[C@H]([C@@H](C)CC)n3cc(CCCCN=C(N)N)nn3)CC2)nc(N2CCN(C(=O)CCCCCCCCCCNC(=O)[C@H](CO)n3cc(CCCCCN)nn3)CC2)n1	85.1
Cc1cc(/C=N/n2cnnc2)c(C)n1-c1ccc(OCc2ccc(Cl)cc2Cl)cc1	45.6
CC(=O)c1ccc(NC2=C(N3CCOCC3)C(=O)c3ccccc3C2=O)cc1	80.1
COc1cc(OC)cc(C(=O)NCC(=O)OCC(=O)c2ccc3c(c2)-c2ccccc2C3)c1	-64.9*	Rh110 interf act=-7.5;Apaf-1 act conf2=17.7
COC(=O)C1=C(C)N(Cc2ccccc2)C(=NCc2ccccc2)N[C@H]1c1ccccc1	47.2
CN(C)c1ccc(NC(=O)Oc2ccccc2)cc1	48.3
CN1CCN(S(=O)(=O)c2ccc(SCCOc3ccc(Cl)cc3)nc2)CC1	50.7
Cc1cc(Cl)ccc1NC(=S)NC1CCCC1	-42.3*	Rh110 interf act=11.9;Apaf-1 act conf2=23.1
COc1ccc(N=CC2=C(Nc3ccc(OC)cc3)c3c(C)nn(-c4ccccn4)c3CC2)cc1	92.6
Cc1ccccc1-n1c(C)nc2ccccc21	-75.2*	Rh110 interf act=-5.7;Apaf-1 act conf2=5.3
